Test results from ChEMBL document CHEMBL4414567, “α-Pyrone and Sterol Constituents of Penicillium aurantiacobrunneum, a Fungal Associate of the Lichen Niebla homalea” (J Nat Prod, 2019).

How the values were obtained:
Type in all cases: functional, cell-based
HT-29 = experiment: Antiproliferative activity against human HT-29 cells measured after 72 hrs by sulforhodamine B assay; settings: HT-29, 72 h
In short: (§1)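 SRB antiproliferation assay: cells seeded at 100,000 cells per mL in 96-well plates, incubated with compound 72 h at 37 °C in 95% air/5% CO2; sulforhodamine B staining read-out; three independent experiments, each in triplicate.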

MCF7 = experiment: Antiproliferative activity against human MCF7 cells measured after 72 hrs by sulforhodamine B assay; settings: MCF7, 72 h
In short: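 SRB assay. MCF-7 cells grown in RPMI-1640 with L-glutamine, 10% FBS and 1% antibiotic-antimycotic, at 37 °C in 95% air/5% CO2, and subcultured at 80–90% confluence. Seeded at 6000 cells per mL in 96-well plates, exposed for 72 h at 37 °C, then read by sulforhodamine B staining. Three independent experiments, each in triplicate.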

A2780 = experiment: Antiproliferative activity against human A2780 cells measured after 72 hrs by sulforhodamine B assay; settings: A2780, 72 h
In short: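 A2780 cells grown in RPMI-1640 with L-glutamine, 10% FBS and 1% antibiotic-antimycotic, 37 °C, 5% CO2, subcultured at 80–90% confluence; seeded at 25000 cells per mL in 96-well plates; compound exposure 72 h at 37 °C; sulforhodamine B read-out; three independent experiments, each in triplicate.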

DU-145 = experiment: Antiproliferative activity against human DU145 cells measured after 72 hrs by sulforhodamine B assay; settings: DU-145, 72 h; in short: as §1
HeLa = experiment: Antiproliferative activity against human HeLa cells measured after 72 hrs by sulforhodamine B assay; in short: as §1

IC50 (HT-29) | IC50 (MCF7) | IC50 (A2780) | IC50 (DU-145) | IC50 (HeLa) | SMILES
9.8 µM | > 10 µM | > 10 µM | > 10 µM | > 10 µM | C=C(CC[C@]1(C)O[C@@H]2O[C@@]34[C@H](O)C[C@H]5C[C@@H](O)CC[C@]5(C)[C@H]3CC[C@]23[C@H]4[C@H](O)C[C@@H]31)C(C)C
> 10 µM | > 10 µM | > 10 µM | > 10 µM | > 10 µM | C=C(CC[C@@]1(C)O[C@H]2O[C@H]3C[C@H]1[C@]21CC[C@@H]2[C@@]4(C)CC[C@H](O)C[C@@H]4C[C@H](O)[C@@]2(O)[C@H]31)C(C)C
– | – | 0.018 µM | 0.001 µM | – | CC(=O)O[C@H]1C(=O)[C@@]2(C)[C@H]([C@H](OC(=O)c3ccccc3)[C@]3(O)C[C@H](OC(=O)[C@H](O)[C@@H](NC(=O)c4ccccc4)c4ccccc4)C(C)=C1C3(C)C)[C@]1(OC(C)=O)CO[C@@H]1C[C@@H]2O [PACLITAXEL]

SMILES | IC50 (HT-29) | IC50 (MCF7) | IC50 (A2780) | IC50 (DU-145) | IC50 (HeLa)
COc1cc(=O)oc(/C=C/C=C/C=C/C(C)=C/[C@]2(C)O[C@H](C)[C@](C)(O)[C@@H]2O)c1C | > 10 µM | 4.2 to 6 µM | 5.7 to 8.2 µM | > 10 µM | > 10 µM
